The results in this text go back to the array DNA melting data of Ke et al. (doi:10.1101/2024.01.08.574731).

A short description of data set [1]: folding enthalpy; higher = less favourable; fluorescence melt of hairpins on a sequencing array, two-state fit. The conditions noted are these: sodium 0.088 M. Summed up: (§1)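 Bootstrapped two-state fits yielded melting temperature and folding enthalpy for library hairpins. Cy3 fluorescence, with annealed Cy3 and quencher oligos, was imaged on a sequenced MiSeq flow cell in 50 mM Na-HEPES pH 8.0, 25 mM NaCl in 2.5 °C steps up to 60 °C, and normalised to pre-quench Cy3 and to control constructs. Four replicates were combined by inverse variance, and fitted temperatures were raised by 9.35 °C to match UV melts.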

Data set [2] in a line: melting temperature; fluorescence melt of hairpins on a sequencing array, two-state fit, raised by 9.35 °C to match UV melts. The conditions noted are these: sodium 0.088 M. Summed up: as §1

For GATCCCTGCAGGGATC ((((((....)))))), the folding enthalpy in data set [1] is -37.8 kcal/mol. In addition, the Tm in data set [2] was 66 °C.
Taken in the same sequence, the figures for GATCCCTGTAGGGATC ((((((....)))))) were -41.1 kcal/mol and 65.8 °C.
Taken in the same sequence, the figures for GATCCCTTGCGGGATC ((((((....)))))) were -39.6 kcal/mol and 60.7 °C.
Taken in the same sequence, the figures for GATCCCTTTCGGGATC ((((((....)))))) were -48.2 kcal/mol and 60.1 °C.
Consider GATCCCTTTGGGGATC ((((((....)))))), for which the folding enthalpy in data set [1] is -46 kcal/mol. For the same sequence, the Tm in data set [2] was determined as 62.8 °C.
The like results for GATCCCTTTTGGGATC ((((((....)))))) were, in that order, -38.3 kcal/mol and 60.1 °C.
Taken in the same sequence, the figures for GATCCGAAACGGATC ((((((...)))))) were -35.4 kcal/mol and 57 °C.
For the sequence GATCCGAAATCGGATC ((((((....)))))), in data set [1], the folding enthalpy is -35.4 kcal/mol. In addition, in data set [2], the Tm is 54.9 °C.
With GATCCGAAGCCGGATC ((((((....)))))), in data set [1], the folding enthalpy is -39.6 kcal/mol. Also, in data set [2], the Tm is 55.4 °C.
As to GATCCGACACGGATC ((((((...)))))), in data set [1], the folding enthalpy is -35.6 kcal/mol. In addition, the Tm in data set [2] is 59.1 °C.
The like results for GATCCGACCCGGATC ((((((...)))))) were, in that order, -39.9 kcal/mol and 56.6 °C.
Taken in the same sequence, the figures for GATCCGACTGCGGATC ((((((....)))))) were -48.8 kcal/mol and 56.1 °C.
On to GATCCGACTTCGGATC ((((((....)))))), for which the folding enthalpy in data set [1] was -39.6 kcal/mol. Moreover, the Tm in data set [2] is 57.4 °C.
In the case of GATCCGAGCCGGATC ((((((...)))))), the folding enthalpy in data set [1] was -44.5 kcal/mol. Moreover, the Tm in data set [2] was found to be 56.3 °C.
Taken in the same sequence, the figures for GATCCGAGGCCGGATC ((((((....)))))) were -45.5 kcal/mol and 56.4 °C.
Taken in the same sequence, the figures for GATCCGAGGCGGATC ((((((...)))))) were -43.4 kcal/mol and 56.8 °C.
As to GATCCGAGTCCGGATC ((((((....)))))), the folding enthalpy in data set [1] is -40.2 kcal/mol. Further, in data set [2], the Tm turned out to be 56 °C.
The like results for GATCCGATAACGGATC ((((((....)))))) were, in that order, -33.1 kcal/mol and 59.1 °C.
The like results for GATCCGATCTCGGATC ((((((....)))))) were, in that order, -40.9 kcal/mol and 62.2 °C.
The like results for GATCCGATGGCGGATC ((((((....)))))) were, in that order, -42.8 kcal/mol and 56.6 °C.
In the case of GATCCGATTCCGGATC ((((((....)))))), the folding enthalpy in data set [1] is -43.5 kcal/mol. The Tm in data set [2] amounted to 57.1 °C.
The like results for GATCCGATTGCGGATC ((((((....)))))) were, in that order, -38.4 kcal/mol and 56.1 °C.
Take GATCCGCAACGGATC ((((((...)))))): in data set [1], the folding enthalpy is -33 kcal/mol. In data set [2], the Tm came out at 55.8 °C.
Regarding GATCCGCAAGCGGATC ((((((....)))))), in data set [1], the folding enthalpy is -39 kcal/mol. Also, the Tm in data set [2] is 68 °C.
Taken in the same sequence, the figures for GATCCGCAATCGGATC ((((((....)))))) were -35.1 kcal/mol and 56 °C.
Taken in the same sequence, the figures for GATCCGCCACCGGATC ((((((....)))))) were -34.3 kcal/mol and 56.4 °C.
Take GATCCGCCCACGGATC ((((((....)))))): the folding enthalpy in data set [1] is -43.6 kcal/mol. Further, in data set [2], the Tm was determined as 59.5 °C.
The like results for GATCCGCCCCGGATC ((((((...)))))) were, in that order, -36.8 kcal/mol and 58.4 °C.
Taken in the same sequence, the figures for GATCCGCCCGCGGATC ((((((....)))))) were -38.3 kcal/mol and 68.7 °C.
The like results for GATCCGCCGGCGGATC ((((((....)))))) were, in that order, -45.4 kcal/mol and 68.9 °C.
Take GATCCGCGAACGGATC ((((((....)))))): the folding enthalpy in data set [1] is -42.3 kcal/mol. Moreover, in data set [2], the Tm turned out to be 58.9 °C.
With GATCCGCGACCGGATC ((((((....)))))), in data set [1], the folding enthalpy was -38.4 kcal/mol. Also, the Tm in data set [2] turned out to be 54.8 °C.
The like results for GATCCGCGATCGGATC ((((((....)))))) were, in that order, -28.8 kcal/mol and 57.4 °C.
Taken in the same sequence, the figures for GATCCGCGGTCGGATC ((((((....)))))) were -42.7 kcal/mol and 57.2 °C.
With GATCCGCGTCCGGATC ((((((....)))))), the folding enthalpy in data set [1] was -41.8 kcal/mol. The Tm in data set [2] is 57.6 °C.
Taken in the same sequence, the figures for GATCCGCTATCGGATC ((((((....)))))) were -40.2 kcal/mol and 57.2 °C.
Taken in the same sequence, the figures for GATCCGCTCACGGATC ((((((....)))))) were -41.3 kcal/mol and 63.3 °C.
For GATCCGCTCTCGGATC ((((((....)))))), the folding enthalpy in data set [1] is -33.8 kcal/mol. In data set [2], the Tm was found to be 60 °C.
